In brackets after ≈: the same amount, converted by molar mass.
Key:
Escherichia coli [1] = test: Antibacterial activity against Escherichia coli K-12 in M9 minimal media by turbidometric method; assay type: functional
Escherichia coli [2] = test: Antibacterial activity against Escherichia coli K-12 in M9 minimal media in presence of folate precursor PABA by turbidometric method; assay type: functional
Escherichia coli [3] = test: Antibacterial activity against Escherichia coli K-12 in M9 minimal media in presence of methionine by turbidometric method; assay type: functional
Dihydropteroate synthase [4] = biological target: T1, Dihydropteroate synthase (Bacillus anthracis, UniProt Q81VW8); test: Inhibition of fluorescein-labeled probe binding to Bacillus anthracis N-terminal His-tagged DHPS incubated for 1 hr by fluorescence polarization assay
T1 sequence (Q81VW8 whole entry): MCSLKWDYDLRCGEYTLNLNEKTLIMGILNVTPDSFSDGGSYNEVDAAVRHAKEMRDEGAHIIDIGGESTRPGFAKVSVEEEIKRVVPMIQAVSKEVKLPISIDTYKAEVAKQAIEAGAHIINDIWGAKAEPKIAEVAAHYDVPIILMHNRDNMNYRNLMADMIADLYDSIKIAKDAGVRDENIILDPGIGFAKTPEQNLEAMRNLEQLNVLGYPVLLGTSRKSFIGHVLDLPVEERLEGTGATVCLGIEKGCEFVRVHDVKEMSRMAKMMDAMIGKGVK
Method in brief: (§1)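 Competition binding of test compounds against a probe on B. anthracis DHPS, read by fluorescence polarization as displacement of the probe; run without added pyrophosphate or with 2 mM sodium pyrophosphate, the DHPS reaction byproduct, to confirm site-specific binding; IC50 values derived from probe displacement.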

Dihydropteroate synthase [5] = biological target: T1, Dihydropteroate synthase; test: Inhibition of fluorescein-labeled probe binding to Bacillus anthracis N-terminal His-tagged DHPS incubated for 1 hr in presence of sodium pyrophosphate by fluorescence polarization assay; method in brief: as §1

| Structure (SMILES) | MIC (Escherichia coli [1]) [µM] | MIC (Escherichia coli [2]) [µM] | MIC (Escherichia coli [3]) [µM] | IC50 (Dihydropteroate synthase [4]) [µM] | IC50 (Dihydropteroate synthase [5]) [µM] |
| --- | --- | --- | --- | --- | --- |
| CC(=O)Nc1nc2ncc(CNc3ccc(S(=O)(=O)Nc4ccccn4)cc3)nc2c(=O)[nH]1 | 2.7 (≈ 1.26 µg/mL) | 669 | 6.3 |  |  |
| COc1ncnc(NS(=O)(=O)c2ccc(NCc3cnc4nc(N)[nH]c(=O)c4n3)cc2)c1OC | 34.3 (≈ 16.7 µg/mL) | > 412 | 172 | 15.2 | 11.5 |
| CC(=O)NS(=O)(=O)c1ccc(NCc2cnc3nc(N)[nH]c(=O)c3n2)cc1 | 136 (≈ 53 µg/mL) | > 514 | > 200 | 18.6 | 17.1 |
| CC(=O)Nc1nc2ncc(CNc3ccc(S(=O)(=O)Nc4onc(C)c4C)cc3)nc2c(=O)[nH]1 | 1.5 (≈ 0.727 µg/mL) | 249 | 5.9 |  |  |
| Cc1cc(NS(=O)(=O)c2ccc(NCc3cnc4nc(N)[nH]c(=O)c4n3)cc2)no1 | 10.9 (≈ 4.67 µg/mL) | 467 | 29 | 20.6 | 3.4 |
| Nc1nc2ncc(CNc3ccc(S(=O)(=O)Nc4ncccn4)cc3)nc2c(=O)[nH]1 | 17.1 (≈ 7.27 µg/mL) | > 470 | 78 | 19.3 | 9.4 |
| O=C(N[C@H](CO)[C@H](O)c1ccc([N+](=O)[O-])cc1)C(Cl)Cl [CHLORAMPHENICOL] | 8.5 (≈ 2.75 µg/mL) | 9.7 | 9.7 |  |  |
| COc1cc(NS(=O)(=O)c2ccc(NCc3cnc4nc(NC(C)=O)[nH]c(=O)c4n3)cc2)nc(OC)n1 | 1.6 (≈ 0.844 µg/mL) | 537 | 3.4 |  |  |
| COc1ncnc(NS(=O)(=O)c2ccc(NCc3cnc4nc(NC(C)=O)[nH]c(=O)c4n3)cc2)c1OC | 3.8 (≈ 2 µg/mL) | > 644 | 10.1 |  |  |
| COc1cc(Cc2cnc(N)nc2N)cc(OC)c1OC [TRIMETHOPRIM] | 1.7 (≈ 0.494 µg/mL) | 1.4 | 0.7 |  |  |
| Cc1noc(NS(=O)(=O)c2ccc(NCc3cnc4nc(N)[nH]c(=O)c4n3)cc2)c1C | 28.3 (≈ 12.5 µg/mL) | > 412 | 47 | 22.5 | 8.1 |
| CC(=O)Nc1nc2ncc(CNc3ccc(S(=O)(=O)Nc4ncccn4)cc3)nc2c(=O)[nH]1 | 1.6 (≈ 0.748 µg/mL) | 666 | 6.2 |  |  |
| CC1(C)S[C@@H]2[C@H](NC(=O)[C@H](N)c3ccccc3)C(=O)N2[C@H]1C(=O)O [AMPICILLIN] | 1.58 (≈ 0.552 µg/mL) | 2 | 2.1 |  |  |
| CC(=O)Nc1nc2ncc(CNc3ccc(S(=O)(=O)Nc4cc(C)on4)cc3)nc2c(=O)[nH]1 | 0.8 (≈ 0.376 µg/mL) | 263 | 1.5 |  |  |
| Nc1nc2ncc(CNc3ccc(S(=O)(=O)Nc4ccccn4)cc3)nc2c(=O)[nH]1 | 29.5 (≈ 12.5 µg/mL) | > 471 | 98 | > 62.5 | 2.5 |
| Nc1ccc(S(=O)(=O)c2ccc(NCc3cnc4nc(N)[nH]c(=O)c4n3)cc2)cc1 | 197 (≈ 83.4 µg/mL) | 236 | 236 | 17.8 | 11.3 |
| COc1cc(NS(=O)(=O)c2ccc(NCc3cnc4nc(N)[nH]c(=O)c4n3)cc2)nc(OC)n1 | 17.2 (≈ 8.35 µg/mL) | > 412 | 86 | 26.8 | 1.9 |
| CC(=O)Nc1nc2ncc(CNc3ccc(S(=O)(=O)NC(C)=O)cc3)nc2c(=O)[nH]1 | 22 (≈ 9.49 µg/mL) | > 934 | 58 |  |  |
| CC(=O)Nc1nc2ncc(CNc3ccc(S(=O)(=O)c4ccc(N)cc4)cc3)nc2c(=O)[nH]1 | 25 (≈ 11.6 µg/mL) | > 934 | 50 |  |  |

Source: ChEMBL document CHEMBL3826895, “Pterin-sulfa conjugates as dihydropteroate synthase inhibitors and antibacterial agents” (Bioorg Med Chem Lett, 2016)
